NALP1 inh: blocks the NALP1 inflammasome reconstituted in yeast; 0.61% of 280,000 active; S. cerevisiae NALP1/ASC/caspase-1 growth, X-gal OD620, 72 h; inhibition, % at 10 µM; AID 2071; in the data active = inhibition mostly above about 24%, no sharp cut-off; inactive = mostly below about 32%
DNA FID counter: displaces DNA intercalator in HCV helicase counter-screen. DNA fluorescent intercalator displacement, fluorescence. inhibition, % at 7.9 µM. 0.17% of 290,000 active. AID 1845; in the data active = inhibition above about 37%;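 also: higher means more ethidium bromide displaced from hairpin DNA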
IMP-1 inhibitor: blocks Pseudomonas aeruginosa IMP-1 metallo-beta-lactamase | purified IMP-1, nitrocefin hydrolysis, epi-absorbance fluorescence | inhibition, % at 5.6 µM | 0.45% of 290,000 active;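 active = inhibition above the mean plus 3 SD of all compounds in the same screening run, cut at about 4.5% in these data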
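Material – recombinant IMP-1 enzyme, purified · Amount – IMP-1 0.2 nM before substrate addition · Medium – HEPES buffer pH 7.1 with ZnSO4 and Brij 35 · Timing – 25 °C, 15 min preincubation, 25 min reaction · Measured by – plate fluorescence quenching by hydrolysis product, ex 480/em 530 nm · Read-out – percent enzyme inhibition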
VIM-2 inh: inhibitors of Pseudomonas aeruginosa VIM-2 metallo-beta-lactamase; 0.89% of 290,000 active; purified VIM-2, nitrocefin hydrolysis, epi-absorbance fluorescence; AID 1527; inhibition, % at 5.6 µM;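 active = inhibition above the mean of all tested compounds plus 3 SD, cutoff set per screening run, cut at about 7.5% in these data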;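 also: red hydrolysis product quenches plate fluorescence so inhibitors raise well fluorescence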
SUMO Mot1 rescue: inhibitors of SUMOylation pathway: yeast Mot1-301 growth rescue; S. cerevisiae Mot1-301 growth rescue, ATP luminescence, 38.5C; percent above DMSO median, 100 means doubled; growth rescue, % at 18.8 µM; 1% of 320,000 active;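 active = every valid replicate shows activation above 250% relative to neutral control wells; inactive = the rest, any valid replicate at or below 250%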
SUMO HTRF inh: inhibitors of human SUMOylation (UBC9). AID 2006. 0.36% of 290,000 active. HTRF SUMOylation assay, SAE1/SAE2 + UBC9, in vitro. inhibition, % at 35 µM. P63279; in the data active = inhibition above about 50%, passing the limit was not always enough
Target sequence (P63279 whole entry, looked up): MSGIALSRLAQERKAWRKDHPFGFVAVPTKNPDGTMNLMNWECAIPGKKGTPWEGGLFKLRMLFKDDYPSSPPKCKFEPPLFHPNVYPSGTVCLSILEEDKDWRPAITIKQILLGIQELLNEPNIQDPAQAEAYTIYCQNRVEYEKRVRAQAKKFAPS
Mot1 SUMO dose: inhibits SUMO pathway, affecting Mot1-301 yeast growth | growth activity, percent, % at 42 µM | S. cerevisiae Mot1-301 galactose growth, ATP luminescence, 24 h; -100 = growth of slx-deleted rescue strain | 2,300 tested, under 10 active | AID 493004 | shares compounds with SUMO Mot1 rescue;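 active = Signal drops as the depositor expects, and the fitted half-maximal dose is no more than ten times the top valid tested dose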;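 also: more negative values mean stronger growth rescue toward the control strain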
Large screens that a line does not name were inactive (follow-up assays come after a bar, where shown). In the library only some 2.9% were active in any assay of this set; here they are far more common.

O=C(O)CN(c1ccccn1)S(=O)(=O)c1ccc(Cl)cc1	SUMO Mot1 rescue 589 | Mot1 SUMO dose inactive
NC(=O)SC/C(=N\S(=O)(=O)c1ccccc1)Nc1ccccc1	none
CCOc1cc(-c2ccccc2)nc(N)n1	SUMO Mot1 rescue 459.7 | Mot1 SUMO dose inactive
CSCC[C@H](N)C(=O)N1CCC(C(=O)N[C@H](C(=O)NCc2ccccc2F)C(C)C)CC1	none
CCOC(=O)C1CCN(CC(O)COCc2ccccc2)CC1 (centres undefined)	SUMO Mot1 rescue 554.3 | Mot1 SUMO dose inactive
COc1ccc(NC(=O)C(Cc2ccccc2)n2cccc2)cc1OC (centres undefined)	none (no result: NALP1 inh)
COc1cccc(/C=C2/Sc3ccc(C(=O)NCCN4CCCCCC4)cc3NC2=O)c1	none
COCCCNC(=O)/C(=C\c1cccn1C)NC(=O)c1cccs1	none
Cc1c(C(=O)N2CCOCC2)c(S(=O)(=O)Nc2cccc(Br)c2)c(C)n1C	SUMO Mot1 rescue 553.1 | Mot1 SUMO dose inactive
CC(C)c1ccc(NC(=O)[C@@H]2CCC(=O)N2C2OC(=O)c3ccccc32)cc1 (some centres undefined)	none
N#Cc1cc2c(nc1SC1CCCCC1O)CCCC2 (centres undefined)	SUMO Mot1 rescue 485.3 | Mot1 SUMO dose inactive
CCC1(C(=O)OC)NC(c2ccco2)C2C(=O)N(c3ccc(C)cc3)C(=O)C21 (centres undefined)	none
CCCNC(=O)c1ccccc1NC(=O)c1ccc2c(c1)NC(=O)C(C)S2 (centres undefined)	none
COc1ccc(S(=O)(=O)Nc2ccc(NC(C)=O)cc2)cc1OC	SUMO Mot1 rescue active | Mot1 SUMO dose inactive
CCOC(=O)C1CCCN(C2CC(=O)N(c3ccccc3)C2=O)C1 (centres undefined)	none
O=C(c1ccco1)N1CCN(CC(=O)N2c3ccccc3CCc3ccccc32)CC1	SUMO Mot1 rescue 367.9 | Mot1 SUMO dose inactive
Cc1ccccc1NC(=O)COC(=O)C1C2CC3OC(=O)C1C3C2 (centres undefined)	SUMO Mot1 rescue 474 | Mot1 SUMO dose inactive
CC(NC(=O)C1CCCN(S(=O)(=O)N2CCOCC2)C1)c1ccccc1 (centres undefined)	SUMO Mot1 rescue 368.4 | Mot1 SUMO dose inactive
Cc1onc(-c2c(F)cccc2Cl)c1C(N)=S	none
COc1ccccc1-c1nnc(SCC(=O)NC2CCS(=O)(=O)C2)n1N (centres undefined)	SUMO Mot1 rescue active | Mot1 SUMO dose inactive
CSc1ccc(Cl)c(C(=O)Nc2ccc(N3CCOCC3)cc2)c1	SUMO Mot1 rescue active | Mot1 SUMO dose inactive
O=c1[nH]c(CN2CCN(CCO)CC2)nc2ccccc12	SUMO Mot1 rescue 587 | Mot1 SUMO dose inactive
O=C(O)c1ccc(N=C2NC(=O)C(CO)(CO)S2)cc1	SUMO Mot1 rescue 767 | Mot1 SUMO dose inactive
CC(C)(C)c1ccc(OCCCNCc2ccccc2)cc1	none
Nc1cccnc1-n1nc(C(F)(F)F)cc1C(F)(F)F	none
O=C(c1ccc2c(=O)n(Cc3ccccc3Cl)c(=S)[nH]c2c1)N1CCOCC1	SUMO Mot1 rescue 422 | Mot1 SUMO dose inactive
CCOC(=O)Cc1csc(NS(=O)(=O)c2ccc(NC(C)=O)cc2)n1	none
O=C(CN1CCN(CC(=O)Nc2ccccc2F)CC1)Nc1ccc2c(c1)OCCO2	none
O=C(c1cc2cc(Br)ccc2s1)N1CCOCC1	none
CC(C)CCCN1C(N(C)C)=NC[C@@H]1C	none (no result: NALP1 inh, DNA FID counter, IMP-1 inhibitor, VIM-2 inh, SUMO HTRF inh)
O=C(NNC(=O)c1ccc(F)cc1)C(=O)N1CCCCC1	none
CC(C)n1cc(/C=N/NC(=O)COc2cccc3cccnc23)c2ccccc21	none
COc1cc(C(=O)Oc2cccnc2)cc(OC)c1OC	SUMO Mot1 rescue 480.9 (no result: NALP1 inh) | Mot1 SUMO dose inactive
O=c1[nH]cnc2cc(Cl)ccc12	SUMO Mot1 rescue active | Mot1 SUMO dose inactive
COc1cc2c(=O)n(-c3ccc(C)cc3)c(=O)n(CC(=O)c3ccc4c(c3)OCO4)c2cc1OC	SUMO Mot1 rescue 694 | Mot1 SUMO dose inactive

Assay outcomes as filed in PubChem.
